Test results taken from ChEMBL document CHEMBL4017487, “Design and Synthesis of γ- and δ-Lactam M1 Positive Allosteric Modulators (PAMs): Convulsion and Cholinergic Toxicity of an M1-Selective PAM with Weak Agonist Activity” (J Med Chem, 2017).
Active and inactive are the calls of the source. The calls are words filed in the database; no cut-off is given here.

Legend:
Canis familiaris [1] = experiment: Cholinergic toxicity in dog assessed as soft stool at 5 mg/kg, po administered as single dose using spray dried dispersion formulation after 1.5 hrs; type: organism-based, Canis lupus familiaris; conditions: in vivo
In short: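 Dog single oral dose escalation: 1/sex at 5 mg/kg for each formulation; 1 female at 15 mg/kg. Spray-dried dispersion: 23% drug loading with 0.5% methylcellulose and 100 mM citrate buffer. Clinical signs timed in approximate hours postdose; unbound plasma Cmax.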

Mus musculus = experiment: Reversal of amphetamine-induced hyperlocomotion in C57BL/6 mouse assessed as decrease in total distance traveled at 0.3 to 3.2 mg/kg, sc pretreated for 30 mins followed by amphetamine dosing measured for 90 mins; type: functional, organism-based
In short: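 C57BL/6 mice, D-amphetamine-stimulated locomotor activity. Compound at 0.32, 1 and 3.2 mg/kg sc as a solution in 10/90 Cremophor/water. Plasma and brain exposures from a satellite group (N = 2/dose) at 1 h.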

Plasma = experiment: Unbound plasma concentration in scopolamine-induced memory impairment Wistar rat model at 3.2 mg/kg, sc measured after 1.25 hrs by LC-MS/MS analysis; type: ADME, organism-based; conditions: in vivo
In short: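 Rats from a satellite group of the scopolamine (0.32 mg/kg) Morris water maze study, N = 2/dose. Dosed sc as a solution in 20% hydroxypropyl β-cyclodextrin. Compound concentrations measured in plasma only at T = 1.25 h.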

[2] = Ratio of AUC in rat brain to plasma at 2 mg/kg, po or 0.5 mg/kg, iv administered as single bolus dose; type: ADME, organism-based; conditions: read-out: Ratio AUC
In short: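 Brain/plasma ratio computed from AUC of total drug in brain and total drug in plasma.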

Canis familiaris [3] = experiment: Toxicity in dog assessed as unbound Cmax in plasma required to show convulsions at 15 mg/kg, po administered as single dose using spray dried dispersion formulation; type: organism-based, Canis lupus familiaris; conditions: in vivo
[4] = biological target: T1, Muscarinic acetylcholine receptor M1 (Homo sapiens, UniProt P11229); experiment: Activity at human muscarinic acetylcholine receptor M1 expressed in CHO cells assessed as increase in acetylcholine-induced beta-arrestin recruitment; type: cell-based
T1 sequence (P11229 whole entry): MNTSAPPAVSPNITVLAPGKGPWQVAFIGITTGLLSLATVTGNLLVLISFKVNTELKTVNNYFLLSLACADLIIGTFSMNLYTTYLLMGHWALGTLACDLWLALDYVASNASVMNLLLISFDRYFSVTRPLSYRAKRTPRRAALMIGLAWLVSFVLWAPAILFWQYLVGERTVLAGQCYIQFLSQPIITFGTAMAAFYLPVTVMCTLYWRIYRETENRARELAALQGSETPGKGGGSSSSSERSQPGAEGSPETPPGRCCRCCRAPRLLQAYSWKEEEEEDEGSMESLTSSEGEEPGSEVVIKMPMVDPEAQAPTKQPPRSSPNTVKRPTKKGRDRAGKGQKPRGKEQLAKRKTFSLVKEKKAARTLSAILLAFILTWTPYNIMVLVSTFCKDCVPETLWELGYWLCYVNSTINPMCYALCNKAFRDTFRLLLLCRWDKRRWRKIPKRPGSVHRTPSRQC

Rattus norvegicus [5] = experiment: Unbound Cmax in rat plasma at 5 mg/kg, po administered as single dose; type: ADME, organism-based; conditions: in vivo
In short: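 Rats (3/sex/dose) dosed orally once, 1 or 5 mg/kg as a 0.5% methylcellulose suspension.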

[6] = Oral bioavailability in dog at 0.5 mg/kg administered as single dose; type: ADME, organism-based, Canis lupus familiaris; conditions: in vivo
[7] = Ratio of unbound AUC in rat brain to plasma at 2 mg/kg, po or 0.5 mg/kg, iv administered as single bolus dose; type: ADME, organism-based
[8] = biological target: T2, Muscarinic acetylcholine receptor M2 (Homo sapiens, UniProt P08172); experiment: Agonist activity at human muscarinic acetylcholine receptor M2 expressed in CHO cells assessed as increase in cAMP accumulation after 2 hrs by cAMP-Glo assay; type: cell-based
T2 sequence (P08172 whole entry): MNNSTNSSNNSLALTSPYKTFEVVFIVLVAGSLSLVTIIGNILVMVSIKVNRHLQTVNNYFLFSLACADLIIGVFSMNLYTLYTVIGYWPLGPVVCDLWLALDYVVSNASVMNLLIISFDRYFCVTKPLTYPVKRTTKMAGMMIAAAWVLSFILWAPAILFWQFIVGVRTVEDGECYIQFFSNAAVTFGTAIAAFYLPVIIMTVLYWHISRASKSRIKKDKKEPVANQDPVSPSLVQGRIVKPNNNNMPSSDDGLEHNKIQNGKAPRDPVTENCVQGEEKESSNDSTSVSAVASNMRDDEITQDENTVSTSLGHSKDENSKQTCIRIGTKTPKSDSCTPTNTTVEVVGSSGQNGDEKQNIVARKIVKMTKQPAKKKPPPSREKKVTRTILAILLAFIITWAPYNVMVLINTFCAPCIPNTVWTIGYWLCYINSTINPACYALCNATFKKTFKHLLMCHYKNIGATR
In short: (§1)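 Recombinant functional human M2–M5 assays, each run in agonist and PAM modes at concentrations up to 10 μM.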

[9] = biological target: Muscarinic acetylcholine receptor M3 (Homo sapiens, UniProt P20309); experiment: Positive allosteric modulation of human muscarinic acetylcholine receptor M3 expressed in CHO cells assessed as increase in acetylcholine-induced calcium mobilization up to 10 uM preincubated for 10 mins followed by acetylcholine addition by Fluo-8-AM dye based FLIPR assay; type: cell-based; in short: as §1
Rattus norvegicus [10] = experiment: Unbound AUC (0 to 24 hrs) in rat plasma at 15 mg/kg, po administered as single dose; type: ADME, organism-based; conditions: in vivo
[11] = biological target: T3, Muscarinic acetylcholine receptor M4 (Homo sapiens, UniProt P08173); experiment: Positive allosteric modulation of human muscarinic acetylcholine receptor M4 expressed in CHO cells assessed as increase in acetylcholine-induced cAMP accumulation up to 10 uM after 2 hrs by cAMP-Glo assay; type: cell-based; in short: as §1
T3 sequence (P08173 whole entry): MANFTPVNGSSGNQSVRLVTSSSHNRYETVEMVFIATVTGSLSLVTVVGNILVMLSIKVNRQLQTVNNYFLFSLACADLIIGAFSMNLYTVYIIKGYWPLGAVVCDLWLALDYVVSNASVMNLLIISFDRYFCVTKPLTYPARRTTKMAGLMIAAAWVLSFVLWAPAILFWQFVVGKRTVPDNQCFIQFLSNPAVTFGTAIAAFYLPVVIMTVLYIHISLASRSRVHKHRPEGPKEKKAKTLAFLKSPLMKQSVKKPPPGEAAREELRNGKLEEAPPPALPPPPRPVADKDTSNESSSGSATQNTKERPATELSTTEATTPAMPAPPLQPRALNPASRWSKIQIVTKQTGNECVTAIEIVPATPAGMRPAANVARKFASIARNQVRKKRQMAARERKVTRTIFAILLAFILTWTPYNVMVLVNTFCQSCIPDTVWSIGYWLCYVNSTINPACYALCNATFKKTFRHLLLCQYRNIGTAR

Canis familiaris [12] = experiment: Unbound Cmax in dog plasma at 5 mg/kg, po administered as single dose using hydroxypropyl cellulose/docusate sodium formulation; type: ADME, organism-based, Canis lupus familiaris; conditions: in vivo
In short: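 Dogs given a single oral 5 mg/kg dose as a nanosuspension (hydroxypropyl cellulose SL, 0.05% docusate sodium in purified water), 1/sex. Unbound plasma Cmax and AUC determined, with clinical signs monitored at approximate hours postdose.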

[13] = Oral bioavailability in rat at 2 mg/kg administered as single dose; type: ADME, organism-based; conditions: in vivo
[14] = biological target: T1, Muscarinic acetylcholine receptor M1; experiment: Agonist activity at human muscarinic acetylcholine receptor M1 expressed in CHO cells at 30 uM by beta-arrestin recruitment assay relative to acetylcholine; type: cell-based

Sequence of Muscarinic acetylcholine receptor M3 (P20309 whole entry): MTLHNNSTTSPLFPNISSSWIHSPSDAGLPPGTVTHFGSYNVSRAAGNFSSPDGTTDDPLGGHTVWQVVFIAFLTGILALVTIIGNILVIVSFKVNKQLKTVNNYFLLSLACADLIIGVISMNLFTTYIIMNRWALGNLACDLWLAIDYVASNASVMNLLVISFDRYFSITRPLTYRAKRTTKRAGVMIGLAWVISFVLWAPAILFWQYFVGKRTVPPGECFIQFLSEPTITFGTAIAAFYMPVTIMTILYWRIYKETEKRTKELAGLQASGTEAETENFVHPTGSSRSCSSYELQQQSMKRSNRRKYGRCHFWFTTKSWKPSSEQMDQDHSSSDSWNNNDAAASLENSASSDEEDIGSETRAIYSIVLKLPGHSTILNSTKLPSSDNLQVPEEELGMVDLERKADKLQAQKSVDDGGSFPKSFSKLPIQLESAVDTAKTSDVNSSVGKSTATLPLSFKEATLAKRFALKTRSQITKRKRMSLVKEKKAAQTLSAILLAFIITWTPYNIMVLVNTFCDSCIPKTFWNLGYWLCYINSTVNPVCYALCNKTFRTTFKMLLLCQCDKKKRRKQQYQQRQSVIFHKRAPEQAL

Compound: Cc1cc2c(cc1Cc1ccc(-c3cocn3)cc1)C(=O)N([C@H]1CCOC[C@@H]1O)C2
- Activity (Canis familiaris [1]): Toxic
- Activity (Mus musculus): Active
- Cp(f) (Plasma): 200 nM
- Kp [2]: 0.2
- fCmax (Canis familiaris [3]): 1070 nM
- KA [4]: 60 µM
- fCmax (Rattus norvegicus [5]): 313 nM
- bioavailability [6]: 65%
- Kp uu [7]: 0.2
- EC50 [8]: > 10 µM
- Activity [9]: Not Active
- fAUC (Rattus norvegicus [10]): 20.609 µM·h
- Activity [11]: Not Active
- fCmax (Canis familiaris [12]): 303 nM
- bioavailability [13]: 91%
- Activity [14]: 50%
